Assay [1] concerns the target T1, Mitogen-activated protein kinase kinase kinase kinase 5 (Homo sapiens, UniProt Q9Y4K4). The assay is described as follows: Binding affinity to wild-type human partial length MAP4K5 (M1 to P297 residues) expressed in bacterial expression system assessed as residual binding level at 100 nM by Kinomescan method relative to control.
Target sequence in this assay (Q9Y4K4 whole entry, looked up, the tested form may be a part): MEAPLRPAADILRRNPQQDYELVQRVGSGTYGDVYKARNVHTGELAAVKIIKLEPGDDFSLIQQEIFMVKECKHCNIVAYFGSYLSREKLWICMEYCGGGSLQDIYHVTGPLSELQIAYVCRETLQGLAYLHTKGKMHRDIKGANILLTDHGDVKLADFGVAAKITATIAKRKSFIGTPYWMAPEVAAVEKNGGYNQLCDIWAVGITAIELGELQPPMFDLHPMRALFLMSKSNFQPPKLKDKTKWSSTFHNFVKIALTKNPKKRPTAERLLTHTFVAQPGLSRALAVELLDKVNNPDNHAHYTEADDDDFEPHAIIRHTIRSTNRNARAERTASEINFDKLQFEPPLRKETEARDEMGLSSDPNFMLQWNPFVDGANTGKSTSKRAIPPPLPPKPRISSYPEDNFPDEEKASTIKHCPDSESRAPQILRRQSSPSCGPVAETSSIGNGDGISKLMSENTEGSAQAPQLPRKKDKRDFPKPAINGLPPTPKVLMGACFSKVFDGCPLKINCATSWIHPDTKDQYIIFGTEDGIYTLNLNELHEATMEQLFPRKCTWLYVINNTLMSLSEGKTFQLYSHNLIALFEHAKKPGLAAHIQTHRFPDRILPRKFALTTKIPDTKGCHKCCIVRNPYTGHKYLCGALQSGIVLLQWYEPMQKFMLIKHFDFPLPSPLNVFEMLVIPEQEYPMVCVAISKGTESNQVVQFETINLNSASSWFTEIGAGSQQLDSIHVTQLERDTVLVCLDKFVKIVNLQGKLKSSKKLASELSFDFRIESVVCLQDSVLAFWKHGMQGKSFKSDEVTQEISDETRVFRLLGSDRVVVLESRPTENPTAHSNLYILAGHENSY
The target of assay [2] is T2, Dual specificity mitogen-activated protein kinase kinase 7 (Homo sapiens) (UniProt O14733).
T2 sequence (whole entry): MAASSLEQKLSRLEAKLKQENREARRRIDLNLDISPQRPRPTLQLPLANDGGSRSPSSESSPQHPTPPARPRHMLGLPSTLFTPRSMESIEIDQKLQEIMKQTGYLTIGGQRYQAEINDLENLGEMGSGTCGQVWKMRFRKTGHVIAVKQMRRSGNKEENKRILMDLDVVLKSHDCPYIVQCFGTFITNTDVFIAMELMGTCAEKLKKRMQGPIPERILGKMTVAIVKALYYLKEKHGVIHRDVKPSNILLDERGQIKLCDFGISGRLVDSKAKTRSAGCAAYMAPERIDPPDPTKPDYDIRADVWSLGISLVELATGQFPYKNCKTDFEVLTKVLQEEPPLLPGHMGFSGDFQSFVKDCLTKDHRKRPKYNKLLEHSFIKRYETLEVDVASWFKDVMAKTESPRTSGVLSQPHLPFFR
The assay is described as follows: Binding affinity to wild-type human full length MKK7 (M1 to R419 residues) expressed in mammalian expression system assessed as residual binding level at 100 nM by Kinomescan method relative to control.

Assay [3] has as its target T3, Mitogen-activated protein kinase kinase kinase 20 (Homo sapiens, UniProt Q9NYL2). The assay can be described thus: Binding affinity to wild-type human partial length ZAK (M1 to L331 residues) expressed in bacterial expression system assessed as residual binding level at 100 nM by Kinomescan method relative to control.
Target sequence in this assay (Q9NYL2 2-800 limits assumed): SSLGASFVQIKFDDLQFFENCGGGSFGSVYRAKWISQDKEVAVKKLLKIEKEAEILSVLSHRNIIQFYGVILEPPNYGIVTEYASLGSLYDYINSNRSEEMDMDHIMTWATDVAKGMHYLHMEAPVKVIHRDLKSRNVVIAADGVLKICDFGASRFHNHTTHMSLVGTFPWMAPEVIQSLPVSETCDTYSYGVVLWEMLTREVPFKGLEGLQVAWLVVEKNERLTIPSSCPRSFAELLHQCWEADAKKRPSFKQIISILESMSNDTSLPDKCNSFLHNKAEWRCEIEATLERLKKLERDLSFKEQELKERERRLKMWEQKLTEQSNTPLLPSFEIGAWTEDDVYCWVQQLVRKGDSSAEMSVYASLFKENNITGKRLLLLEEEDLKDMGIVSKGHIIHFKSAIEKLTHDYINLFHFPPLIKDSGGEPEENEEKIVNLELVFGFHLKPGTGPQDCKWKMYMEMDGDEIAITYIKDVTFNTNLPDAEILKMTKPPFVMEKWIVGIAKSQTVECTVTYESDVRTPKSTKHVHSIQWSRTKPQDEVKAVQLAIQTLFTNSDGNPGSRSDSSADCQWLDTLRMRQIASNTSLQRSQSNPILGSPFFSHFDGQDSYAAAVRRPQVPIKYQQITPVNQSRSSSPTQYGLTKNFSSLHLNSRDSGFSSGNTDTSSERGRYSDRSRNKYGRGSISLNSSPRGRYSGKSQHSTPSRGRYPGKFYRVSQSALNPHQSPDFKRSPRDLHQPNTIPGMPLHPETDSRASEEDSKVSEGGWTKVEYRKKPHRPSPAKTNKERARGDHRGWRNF
The target of assay [4] is T4, Dual specificity mitogen-activated protein kinase kinase 4 (Homo sapiens, UniProt P45985).
T4 sequence (P45985 whole entry): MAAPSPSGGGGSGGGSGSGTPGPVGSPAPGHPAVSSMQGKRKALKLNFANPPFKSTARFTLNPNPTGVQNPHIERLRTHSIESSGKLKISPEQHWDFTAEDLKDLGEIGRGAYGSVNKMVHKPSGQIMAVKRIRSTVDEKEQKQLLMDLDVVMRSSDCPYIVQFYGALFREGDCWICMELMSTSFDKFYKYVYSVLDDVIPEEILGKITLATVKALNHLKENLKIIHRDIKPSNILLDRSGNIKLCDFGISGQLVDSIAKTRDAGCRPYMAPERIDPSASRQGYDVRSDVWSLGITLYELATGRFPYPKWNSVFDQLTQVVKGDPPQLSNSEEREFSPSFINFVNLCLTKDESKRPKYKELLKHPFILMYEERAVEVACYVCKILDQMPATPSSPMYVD
The assay can be described thus: Inhibition of MKK4 (unknown origin) by PanQinase assay.

Assay [5] addresses Serine/threonine-protein kinase B-raf (Homo sapiens, UniProt P15056). The assay is described as follows: Binding affinity to wild-type human partial length BRAF (S429 to E741 residues) expressed in mammalian expression system by Kinomescan method.
The target in assay [6] is Mitogen-activated protein kinase 8 (Homo sapiens, UniProt P45983). The assay can be described thus: Binding affinity to wild-type human full length JNK1 (M1 to Q384 residues) expressed in mammalian expression system by Kinomescan method.
Chain of Mitogen-activated protein kinase 8 (P45983 whole entry, the tested form may be a part): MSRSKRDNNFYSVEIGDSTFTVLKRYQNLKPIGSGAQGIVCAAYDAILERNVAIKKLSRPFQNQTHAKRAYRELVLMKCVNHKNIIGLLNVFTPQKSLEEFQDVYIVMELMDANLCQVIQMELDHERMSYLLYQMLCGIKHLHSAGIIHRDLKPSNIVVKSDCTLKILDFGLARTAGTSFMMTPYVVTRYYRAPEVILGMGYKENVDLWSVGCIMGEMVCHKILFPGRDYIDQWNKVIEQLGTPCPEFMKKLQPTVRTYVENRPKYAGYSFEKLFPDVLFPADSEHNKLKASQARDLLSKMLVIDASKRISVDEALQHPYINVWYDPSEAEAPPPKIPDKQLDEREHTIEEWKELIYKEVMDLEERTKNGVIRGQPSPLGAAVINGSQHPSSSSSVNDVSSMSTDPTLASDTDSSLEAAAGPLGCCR
For assay [7], the target named is T1, Mitogen-activated protein kinase kinase kinase kinase 5. The assay is described as follows: Binding affinity to wild-type human partial length MAP4K5 (M1 to P297 residues) expressed in bacterial expression system by Kinomescan method. In a few lines:
(§1)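 Dissociation constants (Kd, nM) were determined by KINOMEscan competition-binding assay, in duplicate.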
Target sequence in this assay (Q9Y4K4 whole entry, the tested form may be a part): as the sequence (Q9Y4K4 whole entry, looked up, the tested form may be a part) above

Assay [8] concerns the target T5, Dual specificity mitogen-activated protein kinase kinase 7 (Homo sapiens, UniProt O14733).
T5 sequence (O14733 whole entry): T2 sequence (whole entry)
The assay is described as follows: Binding affinity to wild-type human full length MKK7 (M1 to R419 residues) expressed in mammalian expression system by Kinomescan method. In a few lines: as §1

Assay [9] addresses T3, Mitogen-activated protein kinase kinase kinase 20. The assay can be described thus: Binding affinity to wild-type human partial length ZAK (M1 to L331 residues) expressed in bacterial expression system by Kinomescan method. In a few lines: as §1
Target sequence in this assay (Q9NYL2 whole entry, the tested form may be a part): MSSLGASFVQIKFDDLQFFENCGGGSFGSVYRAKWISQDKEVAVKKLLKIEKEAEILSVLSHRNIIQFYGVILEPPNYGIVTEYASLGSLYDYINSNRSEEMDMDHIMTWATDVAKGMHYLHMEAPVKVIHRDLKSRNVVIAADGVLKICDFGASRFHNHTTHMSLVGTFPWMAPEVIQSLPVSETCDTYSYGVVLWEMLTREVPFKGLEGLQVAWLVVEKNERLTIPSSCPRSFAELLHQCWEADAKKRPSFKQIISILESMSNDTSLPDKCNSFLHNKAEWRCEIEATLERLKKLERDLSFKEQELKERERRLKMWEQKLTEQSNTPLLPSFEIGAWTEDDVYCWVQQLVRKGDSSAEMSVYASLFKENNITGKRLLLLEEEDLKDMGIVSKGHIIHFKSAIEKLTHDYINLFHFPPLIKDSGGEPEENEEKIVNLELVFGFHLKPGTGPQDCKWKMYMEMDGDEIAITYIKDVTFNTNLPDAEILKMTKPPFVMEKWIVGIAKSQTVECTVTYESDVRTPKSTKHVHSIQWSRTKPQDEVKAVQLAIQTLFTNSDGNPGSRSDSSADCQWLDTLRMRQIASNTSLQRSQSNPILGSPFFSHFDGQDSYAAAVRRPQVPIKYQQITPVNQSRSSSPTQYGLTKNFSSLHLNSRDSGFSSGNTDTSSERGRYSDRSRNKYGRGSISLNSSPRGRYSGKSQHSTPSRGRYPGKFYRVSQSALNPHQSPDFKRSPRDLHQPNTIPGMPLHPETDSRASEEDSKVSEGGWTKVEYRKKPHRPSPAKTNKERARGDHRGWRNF

Chain of Serine/threonine-protein kinase B-raf (P15056 whole entry, the tested form may be a part): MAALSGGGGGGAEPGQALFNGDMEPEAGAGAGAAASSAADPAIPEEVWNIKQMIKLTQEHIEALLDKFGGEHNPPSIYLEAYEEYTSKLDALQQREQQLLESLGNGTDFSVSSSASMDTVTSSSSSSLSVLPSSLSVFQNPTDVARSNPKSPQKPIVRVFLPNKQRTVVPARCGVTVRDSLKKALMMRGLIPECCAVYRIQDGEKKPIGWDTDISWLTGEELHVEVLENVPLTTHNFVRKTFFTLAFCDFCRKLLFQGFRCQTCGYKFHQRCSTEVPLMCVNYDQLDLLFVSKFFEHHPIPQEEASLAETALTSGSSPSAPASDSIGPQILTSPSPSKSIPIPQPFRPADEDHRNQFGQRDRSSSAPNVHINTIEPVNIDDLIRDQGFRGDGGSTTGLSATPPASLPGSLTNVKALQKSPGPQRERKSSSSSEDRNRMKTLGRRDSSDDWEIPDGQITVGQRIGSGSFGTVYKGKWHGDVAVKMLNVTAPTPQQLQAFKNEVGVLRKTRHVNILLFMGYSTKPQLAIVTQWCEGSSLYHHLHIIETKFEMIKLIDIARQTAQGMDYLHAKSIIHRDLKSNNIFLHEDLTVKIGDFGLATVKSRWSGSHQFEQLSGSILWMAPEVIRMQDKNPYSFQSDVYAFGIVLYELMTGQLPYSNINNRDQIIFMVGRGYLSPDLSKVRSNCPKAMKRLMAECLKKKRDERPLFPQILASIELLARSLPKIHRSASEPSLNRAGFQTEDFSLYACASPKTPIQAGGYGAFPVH

One may read the IC50 as the midpoint of a concentration-inhibition curve. Read a low IC50 as inhibition by little substance. On to `CCCS(=O)(=O)Nc1ccc(F)c(C(=O)c2n[nH]c3ncc(-c4ccc(S(=O)(=O)NC(C)=O)cc4)cc23)c1F`, for which the Activity was determined as 67% in assay [1], 71% in assay [2] and 38% in assay [3]. The compound also displayed an IC50 in assay [4] of 29 nM.

A word on the Kd: it is the equilibrium constant for the complex coming apart. A high value points to weaker binding. As to `Nc1ccc(-c2cnc3[nH]nc(C(=O)c4c(F)ccc(NS(=O)(=O)Cc5ccccc5)c4F)c3c2)cc1`, the Activity in assay [1] amounted to 1.4%; in assay [2] it was 100%; in assay [3], 1.8%. The Kd in [5] is 610 nM; in [6], 140 nM; in assay [7], 5.8 nM; in assay [8] it was 5000 nM; in assay [9], 9.5 nM.

Turning to `CCCS(=O)(=O)Nc1ccc(F)c(C(=O)c2n[nH]c3ncc(-c4ccc(S(N)(=O)=O)cc4)cc23)c1F`, the Activity was 100% in assay [1], 98% in assay [2] and 91% in [3]. The same compound came in with a 50% inhibitory concentration (IC50) in [4] of 89 nM.

For `CCCS(=O)(=O)Nc1ccc(F)c(C(=O)c2n[nH]c3ncc(-c4ccc(OC)cc4)cc23)c1F`, the results for the Activity in assay [1], in assay [2] and in [3] were 28%, 100% and 1.9%, respectively.

As for `CCCS(=O)(=O)Nc1ccc(F)c(C(=O)c2n[nH]c3ncc(-c4ccccc4F)cc23)c1F`, the Activity was determined as 59% in assay [1], 83% in assay [2] and 32% in [3].

As for `CCCS(=O)(=O)Nc1ccc(F)c(C(=O)c2n[nH]c3ncc(-c4cccc(N(C)C)c4)cc23)c1F`, the Activity was 11% in [1], 100% in assay [2] and 9.7% in [3].

Values taken from ChEMBL document CHEMBL4811244, “Design and synthesis of 1H-pyrazolo[3,4-b]pyridines targeting mitogen-activated protein kinase kinase 4 (MKK4) - A promising target for liver regeneration” (Eur J Med Chem, 2021).
